Data as given in article PMC5109833 (Journal of medicinal chemistry, 2015).
Read-outs that look alike come from different tables or passages of the source. Peptide text beside a SMILES is read from it.

Columns and labels:
STAT6 (SH2 domain) = molecular target: T1, STAT6 (SH2 domain) (Homo sapiens, UniProt P42226); test: Fluorescence polarization assay of affinity for STAT6; format: binding
T1 sequence (P42226 517-632 limits assumed): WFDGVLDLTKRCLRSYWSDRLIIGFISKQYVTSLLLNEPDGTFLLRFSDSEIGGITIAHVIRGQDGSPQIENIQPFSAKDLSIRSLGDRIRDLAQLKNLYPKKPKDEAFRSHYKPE

[1] = tested on: pSTAT6 (Tyr641) in Beas-2B cells; details: IL-4 and IL-13 stimulated; cited from earlier work
[2] = tested on: CCL26 (eotaxin-3) mRNA in Beas-2B cells; test: Inhibition of IL-13 stimulated CCL26; format: cell-based, human; details: IL-13, 100 nM
Summary of the method: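 Beas-2B cells plated at 4 × 10^5 cells/well and held overnight in complete medium, then serum-starved 2 h. Pretreated with test compound 2 h, then stimulated with IL-13 overnight in serum-free medium. RNA extracted with Trizol and reverse transcribed. CCL26 quantified relative to β-actin by TaqMan real-time PCR.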

[3] = tested on: pSTAT6 in CD4+ T lymphocytes; format: cell-based; details: primary mouse CD4+ T lymphocytes, Figure S2
Summary of the method: (§1)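 CD4+ T cells magnetically sorted from C57BL/6J mice. Activated on plate-bound anti-CD3 and/or anti-CD28 with IL-2 or IL-4 for 15 min. Lysed in kinase lysis buffer with protease inhibitors, 10 mM NaF and 1 mM Na3VO4. Protein equalised by Bradford, then immunoblotted for phospho-STAT5 Tyr694/STAT5 or phospho-STAT6 Tyr641/STAT6.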

[4] = tested on: pSTAT5 in CD4+ T lymphocytes; format: cell-based; details: primary mouse CD4+ T lymphocytes
Summary of the method: as §1

[5] = tested on: pSTAT6 (Tyr641) in Beas-2B cells; test: Inhibition of STAT6 Tyr641 phosphorylation in intact Beas-2B cells; format: cell-based, human; details: for pSTAT6 inhibition potency (in words): IL-4, Figure 4B
Summary of the method: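 Beas-2B cells seeded at 3.0 × 10^5 cells/well the day before. Prodrug added from DMSO stocks (5–10 μM stock) for 2 h, then IL-4 2 ng/mL for 1 h. Cells washed in cold PBS, lysed with PMSF, and protein measured by Lowry. 15–30 µg run on 10% SDS-PAGE and probed for pSTAT6 Tyr641 with ECL detection, then stripped and reprobed for total STAT6. Bands quantified densitometrically.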

Beas-2B cells = test: Beas-2B cell viability/proliferation, MTS assay, 72 h; format: cell-based, human; details: 72 h exposure
Summary of the method: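 Beas-2B cells seeded at 2000 cells/well. Test compound made as 10 mM DMSO stock, serially diluted in DMSO, and equal amounts of each dilution added. Incubation at 37 °C for 72 h. Medium then replaced with 1:5 MTS/PBS for a further 1 h. Viable cells estimated from optical density at 490 nm.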

pAkt in MDA-MB-468 cells = test: Inhibition of EGF-stimulated pAkt in MDA-MB-468 cells; format: cell-based, human; details: serum starved MDA-MB-468, EGF

## CC(C)(C)[C@H](NC(=O)/C=C/c1ccc(OP(=O)(O)O)cc1)C(=O)N1CCC[C@H]1C(=O)N(c1ccccc1)c1ccc(I)cc1 [18a]
STAT6 (SH2 domain)
  IC50: 40 nM

## CC[C@H](C)[C@H](NC(=O)[C@H](CC(C)C)NC(=O)[C@H](CC(=O)O)NC(=O)[C@H](CCC(N)=O)NC(=O)[C@H](Cc1ccccc1)NC(=O)[C@@H]1CCCN1C(=O)[C@H](CCCCN)NC(=O)[C@H](Cc1ccc(OP(=O)(O)O)cc1)NC(C)=O)C(N)=O [compound 1, Ac-pTyr-Lys-Pro-Phe-Gln-Asp-Leu-Ile-NH2] (HELM PEPTIDE1{[ac].[O=C([C@H](Cc1ccc(OP(=O)(O)O)cc1)N[*:1])[*:2]].K.P.F.Q.D.L.I.[am]}$$$$V2.0)
STAT6 (SH2 domain)
  IC50: 2000 nM

## CC(C)(C)C(=O)OCOP(=O)(OCOC(=O)C(C)(C)C)C(F)(F)c1ccc(/C=C/C(=O)N[C@H](C(=O)N2CCC[C@H]2C(=O)N(c2ccccc2)c2ccc(I)cc2)C(C)(C)C)cc1 [compound 17]
[1]
  concentration giving significant inhibition of pSTAT6: ≥ 1 µM
[2]
  inhibition of CCL26 mRNA expression at 100 nM: > 50%
[3]
  inhibition of IL-4 stimulated pSTAT6: relatively weak

## C/C(=C\C(=O)N[C@H](C(=O)N1CCCC1/C=C/CCc1ccccc1)C(C)(C)C)c1ccc(OP(=O)(O)O)cc1 (stereo partly drawn) [compound 25]
STAT6 (SH2 domain)
  IC50: 500 nM

## CC(C)(C)C(=O)OCOP(=O)(OCOC(=O)C(C)(C)C)C(F)(F)c1ccc(/C=C/C(=O)N[C@H](C(=O)N2CCC[C@H]2C(=O)N(c2ccccc2)c2ccccc2)C(C)(C)C)cc1 [compound 28]
[4]
  inhibition of IL-2 mediated STAT5 phosphorylation: robust inhibition
[5]; prodrug 2 h, IL-4 1 h
  concentration giving complete inhibition of pSTAT6: 500 nM
  concentration giving significant inhibition of pSTAT6: 100 nM
Beas-2B cells
  effect on cell viability at concentrations ≤1 µM: did not affect viability

## CN(C(=O)[C@@H]1CCCN1C(=O)[C@@H](NC(=O)/C=C/c1ccc(C(F)(F)P(=O)(OCOC(=O)C(C)(C)C)OCOC(=O)C(C)(C)C)cc1)C(C)(C)C)c1ccccc1 [compound 29]
[4]
  inhibition of IL-2 mediated STAT5 phosphorylation: robust inhibition
[5]; prodrug 2 h, IL-4 1 h
  concentration giving nearly complete inhibition of pSTAT6: 100 nM
  concentration giving significant inhibition of pSTAT6: 50 nM
pAkt in MDA-MB-468 cells
  inhibition of pAkt at 5 µM: mild inhibition
Beas-2B cells
  effect on cell viability at concentrations ≤1 µM: did not affect viability

## CC(C)(C)C(=O)OCOP(=O)(OCOC(=O)C(C)(C)C)C(F)(F)c1ccc(/C=C/C(=O)N[C@H](C(=O)N2CCC[C@H]2C(=O)Nc2ccccc2)C(C)(C)C)cc1 [compound 30]
[4]
  inhibition of IL-2 mediated STAT5 phosphorylation: not an inhibitor of pSTAT5
[5]; IL-4
  loss of pSTAT6 inhibition potency relative to 29: approximately 25 fold
pAkt in MDA-MB-468 cells
  lowest concentration with potent inhibition of pAkt: 100 nM
Beas-2B cells
  cell viability (in words): the fraction of viable cells paralleled pSTAT6 inhibition

## C/C(=C\C(=O)N[C@H](C(=O)N1CCC[C@H]1C(=O)N(C)c1ccccc1)C(C)(C)C)c1ccc(C(F)(F)P(=O)(OCOC(=O)C(C)(C)C)OCOC(=O)C(C)(C)C)cc1 [compound 31]
[4]
  inhibition of IL-2 mediated STAT5 phosphorylation: robust inhibition
[5]
  pSTAT6 inhibition potency (in words): retains potency
pAkt in MDA-MB-468 cells
  inhibition of pAkt at 5 µM: mild inhibition
Beas-2B cells
  cell viability (in words): nearly identical to that of 29
[2]
  inhibition of CCL26 mRNA expression at 100 nM: > 50%

## C/C(=C\C(=O)N[C@H](C(=O)N1CCC[C@H]1C(=O)N(C)C1CCCCC1)C(C)(C)C)c1ccc(C(F)(F)P(=O)(OCOC(=O)C(C)(C)C)OCOC(=O)C(C)(C)C)cc1 [compound 32]
[4]
  inhibition of IL-2 mediated STAT5 phosphorylation: robust inhibition
[5]
  pSTAT6 inhibition potency (in words): high potency
Beas-2B cells
  cell viability (in words): nearly identical to that of 29
